Experimental data: ChEMBL document CHEMBL3400037, “Bis-3-chloropiperidines containing bridging lysine linkers: Influence of side chain structure on DNA alkylating activity” (Bioorg Med Chem, 2015)
Calls of active or inactive are those of the source. No cut-off for these calls is given here.

Assays:
[1] = tested on: Escherichia coli; test: Induction of Escherichia coli supercoiled plasmid pBR322 DNA cleavage at 0.5 uM after 3 hrs at 37 degC using ethidium bromide by gel electrophoresis
Outline: (§1)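 Supercoiled pBR322 (3.5 nM) incubated with agent at 0.5, 5 or 50 µM in BPE buffer pH 7.4 for 3 h at 37 °C. Agent diluted fresh in water from DMSO stock. Products resolved on 1% agarose gel in 1× TAE and stained with ethidium bromide. Controls on gel were supercoiled, EcoRI-linearised and open circular plasmid markers. Chlorambucil at 50 µM was the reference agent.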

[2] = tested on: Escherichia coli; test: Induction of Escherichia coli supercoiled plasmid pBR322 DNA cleavage at 0.5 uM to 50 uM after 3 hrs at 37 degC using ethidium bromide by gel electrophoresis
Outline: (§2)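 Supercoiled pBR322 (3.5 nM) incubated with agent at 0.5, 5 or 50 µM for 3 h at 37 °C in bisphosphate–EDTA (BPE) buffer, pH 7.4; chlorambucil 50 µM as control. Dilutions freshly made in water from 8 mM DMSO stock. Forms resolved on 1% agarose in 1× TAE, ethidium bromide-stained; supercoiled, EcoRI-linearised and nicked open-circular plasmid as markers.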

[3] = Induction of alkylation of 5'-FAM-labeled scrambled duplex oligonucleotide DNA (unknown origin) at guanine residues at 5 to 50 uM after 24 hrs by sequencing gel analysis
[4] = tested on: Escherichia coli; test: Induction of Escherichia coli supercoiled plasmid pBR322 DNA cleavage at 0.5 uM to 50 uM after 24 hrs using ethidium bromide by gel electrophoresis
Outline: (§3)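 Supercoiled pBR322 (3.5 nM) exposed to agent at 24 h at ambient temperature in BPE buffer, pH 7.4; chlorambucil as control. Supercoiled, open-circular and linear forms separated by 1% agarose electrophoresis in 1× TAE, ethidium bromide-stained, with supercoiled, linear (EcoRI-cut) and nicked plasmid controls.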

[5] = tested on: Escherichia coli; test: Induction of Escherichia coli supercoiled plasmid pBR322 DNA cleavage at 50 uM after 3 hrs at 37 degC using ethidium bromide by gel electrophoresis; outline: as §1
[6] = tested on: Escherichia coli; test: Induction of Escherichia coli supercoiled plasmid pBR322 DNA cleavage at 50 uM after 24 hrs using ethidium bromide by gel electrophoresis
Outline: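 Supercoiled pBR322 (3.5 nM) incubated with agent in BPE buffer pH 7.4 at ambient temperature for 24 h. Products resolved on 1% agarose gel in 1× TAE and stained with ethidium bromide. Supercoiled, linear and open circular plasmid markers were run alongside.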

[7] = Reactive aziridinium ion formation in distilled water assessed as electrophilic aziridinium formation at 80 uM at 37 degC after 15 mins by ESI-MS analysis; format: physicochemical; settings: buffer, 0.25 h
Outline: (§4)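 An 80 µM solution of agent in distilled water was kept at 37 °C. Aliquots were taken at 0, 15, 30, 45, 60 and 120 min, diluted with methanol and analysed by ESI-MS for hydroxyl-substituted and aziridinium ion species.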

[8] = tested on: Escherichia coli; test: Induction of Escherichia coli supercoiled plasmid pBR322 DNA cleavage at 5 uM after 3 hrs at 37 degC using ethidium bromide by gel electrophoresis; outline: as §1
[9] = Reactive aziridinium ion formation in distilled water assessed as dihydroxyl substituted product formation at 80 uM at 37 degC after 15 mins by ESI-MS analysis; format: physicochemical; settings: buffer, 0.25 h; outline: as §4
[10] = tested on: Escherichia coli; test: Binding affinity to Escherichia coli supercoiled plasmid pBR322 DNA at 50 uM after 24 hrs using ethidium bromide by gel electrophoresis; outline: as §3
[11] = tested on: Escherichia coli; test: Binding affinity to Escherichia coli supercoiled plasmid pBR322 DNA at 50 uM after 3 hrs at 37 degC using ethidium bromide by gel electrophoresis; outline: as §2

Structure (SMILES) | Activity [1] | Activity [2] | Activity [3] | further results
CC1(C)CC(Cl)CN(CCCCCCN2CC(Cl)CC(C)(C)C2)C1 (stereo not drawn) | Active |  |  | 
CC1(C)CC(Cl)CN(CCCC[C@@H](C(=O)OCc2ccccc2)N2CC(Cl)CC(C)(C)C2)C1 (stereo partly drawn) |  | Active | Active | Activity [4]: Active
CC1(C)CC(Cl)CN(CCCCCN2CC(Cl)CC(C)(C)C2)C1 (stereo not drawn) | Active |  |  | 
O=C(O)CCCc1ccc(N(CCCl)CCCl)cc1 |  |  |  | Activity [5]: inactive; Activity [6]: inactive
CC1(C)CC(Cl)CN(CCCN2CC(Cl)CC(C)(C)C2)C1 (stereo not drawn) | Active |  |  | 
COC(=O)[C@H](CCCCN1CC(Cl)CC(C)(C)C1)N1CC(Cl)CC(C)(C)C1 (stereo partly drawn) |  | Active | Active | Activity [7]: Active; Activity [8]: Active; Activity [9]: Active; Activity [4]: Active
CC1(C)CC(Cl)CN(CCCC[C@@H](C(=O)OCCCc2ccccc2)N2CC(Cl)CC(C)(C)C2)C1 (stereo partly drawn) |  | inactive | Active | 
CC1(C)CC(Cl)CN(CCCC[C@@H](C(=O)OCCc2ccccc2)N2CC(Cl)CC(C)(C)C2)C1 (stereo partly drawn) |  | Active | Active | Activity [4]: Active
COc1ccc(OC(=O)[C@H](CCCCN2CC(Cl)CC(C)(C)C2)N2CC(Cl)CC(C)(C)C2)c2ccccc12 (stereo partly drawn) |  | inactive | Active | Activity [10]: Active; Activity [11]: Active
CC1(C)CC(Cl)CN(CCCCN2CC(Cl)CC(C)(C)C2)C1 (stereo not drawn) | Active |  |  | 
CC1(C)CC(Cl)CN(CCCC[C@@H](C(=O)Oc2cccc3ccccc23)N2CC(Cl)CC(C)(C)C2)C1 (stereo partly drawn) |  | inactive | Active | Activity [10]: Active; Activity [11]: Active
